esBAF inh = SWI/SNF esBAF complex inhibition; mouse ES cells, Bmi1-luciferase knock-in reporter, 24 h; 100% = twice the neutral-well signal; reporter increase, % at 12.5 µM; hit rate 2% among 350,000; AID 602393; in the data active = activation above about 40%; inconclusive = no clear call, values can overlap the other calls;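 also: 0% = median of the plate's neutral control wells and 100% = double that signal; a rise in the Bmi1 reporter signal indicates esBAF inhibition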
Xi reactivation = X-chromosome reactivation activator; hit rate 0.055% among 360,000; XiGFP mouse fibroblasts, % GFP-positive cells imaging, 3 d; cells co-treated with 5-aza-dC sensitizer; scaled so ellipticine positive control = 100%; AID 743238; activation, % at 7.58 µM;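 active = mean normalized replicate activation at least 10% and every replicate at or above 10%; inconclusive = only one of the two criteria met; inactive = mean below 10% and not all replicates reach 10%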;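 also: 0% = median of on-plate neutral control wells and 100% = ellipticine 6 µM median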
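Material: XiGFP fibroblasts, SV40-immortalized; Buffer or medium: DMEM containing 5-aza-dC; Compound dosing: single point; Times: 3 days compound exposure.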
MITF act = activators of MITF-driven TRPM1 promoter activity in SK-MEL-5 cells. SK-MEL-5 TRPM1-promoter luciferase, 24 h; % of positive control, neutral wells = 0. activation, % at 12.5 µM. hit rate 0.75% among 300,000;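 active = mean activation of at least 80% with every replicate also reaching 80%; inconclusive = mean reaches 80% but some replicate falls short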;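 also: 0% = neutral control wells and 100% = parthenolide positive control wells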
Vif inh = blocks HIV Vif function. HEK293T cells, Vif self-association by quenched fluorescence, imaging, 24 h. inhibition, % at 7.49 µM. hit rate 0.35% among 340,000. AID 602346; in the data active = inhibition above about 50%, passing the limit was not always enough; inconclusive = no clear call, values can overlap the other calls; inactive = below about 31%
Wnt bcat act = activators of Wnt/beta-catenin signaling. hit rate 1.2% among 300,000. activation, % at 9.35 µM. AID 743398. Wnt/beta-catenin reporter cell assay, activator, plate reader; in the data active = activation above about 30%, passing the limit was not always enough; inconclusive = no clear call, values can overlap the other calls;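 also: 0% = neutral control wells and 100% = positive control wells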
Starred values were filed as active, the others as inactive; ? = inconclusive; . = no result given. Compounds with a hit are over-represented: about 2.6% of the library has one in this group of screens.

SMILES	esBAF inh	Xi reactivation	MITF act	Vif inh	Wnt bcat act
N#CCC(=O)Nc1ccc(C(=O)OCC(=O)c2ccc3c(c2)OCCO3)cc1	67.9*	0.1	43.1	7.1	27.1
COc1ncccc1-c1nnn(-c2ccc(C)cc2)n1	?	0.5	56.8	-3.4	39.3*
CC(=O)O/N=C(\N)c1ccc(-c2csnn2)cc1	54.0*	0.0	43.3	-2.4	-1.0
Cc1ccc(/C=N/Nc2nc3ccccc3s2)o1	.	0.7	21.0	0.9	35.2*
CN(C)C(=O)C[C@@H]1C[C@@H]2c3cc(NC(=O)Nc4ccc(F)cc4)ccc3O[C@@H]2[C@@H](CO)O1	2.0	0.1	.	.	.
Cc1ccc2cc(CCNC(=O)c3cccs3)c(=O)[nH]c2c1	54.2*	0.2	58.1	14.4	29.7
C[C@H](CO)N1C[C@H](C)[C@@H](CN(C)C(=O)NC2CCCCC2)Oc2c(NC(=O)c3cnccn3)cccc2C1=O	-0.7	0.2	.	.	.
COc1ncccc1-c1nnn(-c2ccc(F)cc2)n1	53.8*	0.0	-15.3	3.3	34.1*
COc1ccc(S(=O)(=O)Nc2ccc3c(c2)CC(=O)N([C@@H](C)CO)C[C@@H](C)[C@H](CN(C)C(=O)NC(C)C)O3)cc1	3.6	0.3	.	.	.
CCN1[C@@H]2c3ccc(C4=CCCCC4)c(=O)n3C[C@H]1[C@H](CO)[C@H]2C(=O)N1CCOCC1	-2.3	0.5	.	.	.
O=[N+]([O-])c1ccccc1/C=N/N1CCN(Cc2ccccc2)CC1	?	0.2	57.5	-2.1	18.9
C[C@@H]1CN([C@H](C)CO)C(=O)c2cc(NC(=O)c3ccncc3)ccc2O[C@@H](C)CCCCO[C@H]1CN(C)Cc1ccc(C(F)(F)F)cc1	0.7	0.3	.	.	.
COc1ccc2[nH]c3c(=O)n(CCc4ccccc4)cnc3c2c1	.	0.0	63.1	8.8	36.8*
CC(=O)c1c(C)[nH]c(C(=O)NCCc2cccc(C)c2)c1C	74.9*	.	64.3	5.8	8.9
Cc1c(C(=O)c2ccccc2)oc2ccc3ccccc3c12	40.3	0.1	.	4.7	50.0*
CCCNC(=O)N1C[C@H](C)[C@@H](OC)CN(C)C(=O)c2ccc(NC(=O)C3CCC3)cc2OC[C@@H]1C	.	0.2	.	.	.
Cc1ccc(SCCSc2nc(C)cc(=O)[nH]2)cc1	34.0	0.1	53.4	-4.8	33.9*
Nc1ccc(OCc2ccccc2)cc1	16.7	0.3	18.3	13.7	-4.4
COc1ccccc1-c1ccc2c(c1)[C@H]1[C@H](CCN1C(=O)C1CCOCC1)[C@H](CO)N2	3.6	-0.1	.	.	.
COC(=O)c1ccc(CN2CCC(CO)(Cc3ccccc3Cl)CC2)cc1	-0.4	0.4	2.7	-19.7	-0.5
O=C1CCCN1CCCNc1ncnc2c1cnn2-c1ccc(Cl)cc1	42.4*	0.0	24.3	-7.3	7.7
Cc1ccc(SCC(=O)Nc2ccc(-c3nc4ccccc4[nH]3)cc2)cc1	61.1*	-0.1	-6.2	.	-2.4
C(=N\Nc1nc2ccccc2[nH]1)/c1cccc2cccnc12	.	-0.1	.	-1.7	37.3*
N#CCC(=O)Nc1ccc(C(=O)OCC(=O)c2ccc3c(c2)OCO3)cc1	46.6*	0.0	69.4	1.8	39.1*
O=C(COC(=O)c1ccc(S(=O)(=O)N2CCOCC2)cc1)NC1CCCCCCC1	5.0	0.0	-0.9	.	89.2*
SMILES	esBAF inh	Xi reactivation	MITF act	Vif inh	Wnt bcat act
COc1ccc(NC(=O)COc2ccccc2)c(OC)c1	50.7*	.	63.3	-16.0	-3.2
C=CCN(CC=C)CCOc1cc(C)ccc1[N+](=O)[O-]	.	-0.1	0.8	12.0	0.2
COc1cc(/C=N/OCC(=O)NC23CC4CC(CC(C4)C2)C3)ccc1OCc1ccccc1	62.1*	0.0	41.8	-9.1	5.7
COc1ccc(OC)c2nc(-c3ccc4c(c3)OCO4)ccc12	-6.4	0.0	46.0	-4.5	47.5*
COC(=O)c1ccc(CSC2=NCCS2)cc1	.	0.4	84.2*	9.2	.
O=C(Nc1ccc(Cl)c([N+](=O)[O-])c1)c1ccc2c(c1)OCCO2	86.1*	0.3	95.5*	-2.8	15.5
CCCN1CCN(CCCNC(=O)c2ccc3nc(N4CCC(C)CC4)sc3c2)CC1	55.4*	-0.1	.	6.8	12.4
CC(=O)Oc1cc(O)c2c(=O)c(OC(C)=O)c(-c3ccc(OC(C)=O)c(OC(C)=O)c3)oc2c1	43.1*	.	16.0	-14.4	.
CCCC(=O)N1CCN(c2nc3ccc(Cl)cc3s2)CC1	52.0*	0.1	76.9	-10.4	2.4
CC(=O)c1c(C)[nH]c(C(=O)Nc2ccc(C)cc2Br)c1C	85.8*	0.0	?	-5.0	26.5
C[C@H](CO)N1C[C@H](C)[C@@H](CN(C)CC2CC2)OCCCC[C@H](C)Oc2ccc(NS(C)(=O)=O)cc2C1=O	3.4	0.4	.	.	.
O=C1c2ccccc2NC(c2ccc(F)cc2)N1Cc1ccco1 (stereo not drawn)	0.0	.	-7.1	.	-1.8
CC(C)(C)C(=O)Nc1nnc(SCC(=O)Nc2nccs2)s1	-3.6	0.3	4.7	-9.2	-0.1
Cc1nc2nc(-c3cccs3)[nH]c2cc1Br	27.1	0.0	.	-6.0	65.7*
c1ccc(COc2ccc(OCCn3cncn3)cc2)cc1	68.4*	.	?	.	.
COc1cc(C)ccc1OCc1cc(C(=O)NCCN2CCCC(O)C2)no1 (stereo not drawn)	-1.4	0.0	24.1	-2.2	-3.9
COc1ccc(-c2nnc(SCCc3ccccc3)n2N)cc1	12.6	.	17.9	-15.4	3.9
C[C@H](CO)N1C[C@H](C)[C@@H](CN(C)S(=O)(=O)c2cn(C)cn2)Oc2c(NS(=O)(=O)c3ccc(Cl)cc3)cccc2C1=O	-3.3	8.2	.	.	.
COc1c2ccoc2nc2c(OC)c(OCC(O)C(C)(C)O)ccc12 (stereo not drawn)	7.8	.	13.1	.	.
COC(=O)c1ccc(NC(=O)Nc2ccc(F)cc2F)cc1	78.5*	0.0	50.1	-7.0	-3.7
Cc1ccc(NC(=O)CCC(=O)NNC(=O)C(C)(C)C)c(C)c1	.	-0.2	5.5	-7.6	39.9*
CO[C@@H]1CN(C)C(=O)c2cc(NS(=O)(=O)c3ccc(C)cc3)ccc2OC[C@H](C)NC[C@H]1C	0.4	0.1	.	.	.
C[C@H](CO)N1C[C@H](C)[C@@H](CN(C)Cc2ccc(C(=O)Nc3ccccc3N)cc2)Oc2ccc(NS(=O)(=O)c3cn(C)cn3)cc2CC1=O	.	-0.6	.	.	.
COc1cccc(-c2ccc3c(c2)[C@H]2[C@H](CCN2C(=O)CN2CCOCC2)[C@H](CO)N3)c1	8.5	0.4	.	.	.
O=C(NCCc1cccs1)C1CC(c2c(Cl)cccc2Cl)=NO1 (stereo not drawn)	80.1*	-0.2	16.1	-3.0	6.3
SMILES	esBAF inh	Xi reactivation	MITF act	Vif inh	Wnt bcat act
O=C(O)c1ccc(CSc2nnc(-c3ccccc3Cl)n2-c2ccccc2)cc1	-0.5	0.1	-9.8	-12.8	-1.8
COc1ccc(OCc2cc(C(=O)N3CCOCC3)no2)c(Cl)c1	36.9	0.1	?	-8.5	33.9*
CC(C)(C)C(=O)c1sc(Nc2ccccc2)nc1N	56.9*	.	122.0*	-2.7	0.0
Cc1nnc(NC(=O)c2ccccc2-c2ccccc2C(=O)O)s1	.	0.0	-1.9	-0.9	-4.0
O=C(O)CCc1ccc(-c2ccc(Br)cc2)n1-c1cccc(O)c1	72.6*	0.0	-24.9	-4.6	17.3
COc1cccc(NC(=O)c2ccccc2)c1	35.3	0.1	104.5*	-4.9	26.1
CCOCC(=O)Nc1c(C(=O)Nc2ccc3c(c2)OCCO3)oc2ccccc12	.	0.0	94.6*	-9.2	15.4

Screens deposited in PubChem BioAssay by Broad Institute.
